Molecules are shown by their SMILES.

A short description of this data set: Toxicity liver stage against HepG2, at 10uM. The arrangement: test concentration 10 uM, cell line HepG2-A16-CD81EGFP. The class given is cell-based. To be noted: human, HepG2-A16-CD81EGFP cells; read-out: INHIBITION
The gist of the method:
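Uninfected HepG2-A16-CD81EGFP cells, 3 × 10^3 per well, 1536-well, plated on prespotted compound at 10 μM final, parasite-free screening media added to match infected plates; puromycin 10 μM positive, DMSO 0.5% negative; run in parallel with 48 h PbLuc assay at 37 °C, 5% CO2; viability by CellTiter-Glo luminescence, normalized to controls.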
`CCOCCCNC(=O)CCCC(=O)n1nc(C)c2ccccc21`: the cytotoxicity at 10 µM was -1.29%.

Consider `COC(=O)CCNC(=O)c1nc(NS(=O)(=O)c2ccccc2)sc1C`, for which the cytotoxicity at 10 µM worked out at 8.23%.

Regarding `CCc1nnc2ccc(N3CCN(S(=O)(=O)c4ccc(Cl)s4)CC3)nn12`, the cytotoxicity at 10 µM worked out at 5.01%.

For the compound `Cc1nc(N(C)C)nc(C)c1NS(=O)(=O)c1ccccc1Cl`, the cytotoxicity at 10 µM came out at 4.22%.

For the compound `CNC(=O)[C@H]1C[C@@H]2CN(C(=O)c3ccsc3)C[C@@H]2N1S(C)(=O)=O`, the cytotoxicity at 10 µM was -2.42%.

Turning to `CN1CCc2c(C#N)c(NCCCO)n3cnnc3c2C1`, the cytotoxicity at 10 µM amounted to 8.71%.

Turning to `CC(C)OCCCNC(=O)C1CCCN(c2ccc3nncn3n2)C1` (stereo unspecified), the cytotoxicity at 10 µM is 1.77%.

Regarding `Cc1nn(C)c2cn(C(C)C(=O)NCc3ccncc3)nc12` (stereo unspecified), the cytotoxicity at 10 µM is 1.91%.

With `CCCNC(=O)c1cc(C(C)C)nc(N2CCCC2)n1`, the cytotoxicity at 10 µM stood at 8.77%.

For `CCn1c(NCc2ccco2)nc2c(C)nn(C)c2c1=O`, the cytotoxicity at 10 µM worked out at 2.48%.

As to `CC(C)C(=O)N1CCCC(Cc2ncccn2)C1` (stereo unspecified), the cytotoxicity at 10 µM was -2.49%.

Regarding `CC1(C)O[C@@](C)([C@H]2CC3(CCN(c4ncccn4)CC3)CO2)CC[C@@H]1O`, the cytotoxicity at 10 µM amounted to 4.98%.

Take `CCSCc1nc(O)c2nnn(C3CCN(Cc4ccco4)CC3)c2n1`: the cytotoxicity at 10 µM came to 8.79%.

For `Cc1cc(Cc2ccc(F)cc2)cc(C2CCCNC2)n1` (stereo unspecified), the cytotoxicity at 10 µM was -3.14%.

For `Fc1cc(F)cc(CN2CCC(c3cc4ncccc4cn3)CC2)c1`, the cytotoxicity at 10 µM was -1.13%.

Turning to `C[C@@H]1CN2C[C@H](O)CC2CN1Cc1ccncc1` (stereo partly specified), the cytotoxicity at 10 µM is 0.207%.

On to `CCc1nnc(Nc2cc(C)nc(C3CCN(c4cnccn4)C3)n2)s1` (stereo unspecified), for which the cytotoxicity at 10 µM was found to be 4.24%.

For the compound `CC(C)CC(=O)N1CCCC1c1nccnc1Nc1ncccn1` (stereo unspecified), the cytotoxicity at 10 µM was -13.8%.

As for `CNc1cc(CNC(=O)c2ccnc(OC)c2)nc(-c2ccncc2)n1`, the cytotoxicity at 10 µM is -7.08%.

Regarding `Cc1cc(-c2cnc(N3CCCC3)nc2-c2ccc(C)s2)on1`, the cytotoxicity at 10 µM was -0.279%.

On to `CN(C)C(=O)C1CN(Cc2ccccc2)CCN(S(C)(=O)=O)C1` (stereo unspecified), for which the cytotoxicity at 10 µM is -5.43%.

Regarding `O=C(NCc1cccnc1)c1ccc2nccn2c1`, the cytotoxicity at 10 µM is 8.08%.

Regarding `O=C(NC1CCCCC1)N1CCCC1c1nnc2n1CCNC2` (stereo unspecified), the cytotoxicity at 10 µM is 14.4%.

With `Cc1ccnc(NC(=O)c2ccc(Cl)o2)c1`, the cytotoxicity at 10 µM stood at 4.14%.

As to `CC(C)CNC(=O)c1sccc1-n1cnnn1`, the cytotoxicity at 10 µM stood at 0.00426%.

On to `O=S(=O)(NCCCn1cncn1)c1ccc2c(c1)OCCO2`, for which the cytotoxicity at 10 µM came out at 5.38%.

For `CCCn1nnnc1COC(=O)C1COc2ccc(Cl)cc2C1` (stereo unspecified), the cytotoxicity at 10 µM was -8.68%.

Take `Clc1ccc(C2(NCc3noc(C4CC4)n3)CCCC2)cc1`: the cytotoxicity at 10 µM was 13.3%.

With `COc1cc(CNC(=O)N2CCCC2c2cc(C)no2)ccn1` (stereo unspecified), the cytotoxicity at 10 µM stood at 1.95%.

Regarding `CC(C)(C)NC(=O)C1CSCN1S(=O)(=O)c1ccccc1F` (stereo unspecified), the cytotoxicity at 10 µM is -8.23%.

Take `CC(C)(C)c1nnc(CN2CCN(C(=O)CC3CCCCC3)CC2)o1`: the cytotoxicity at 10 µM was 15.3%.

Consider `Cc1cnn(CC2CCCN2CC(=O)N(C)Cc2cnn(C)c2)c1` (stereo unspecified), for which the cytotoxicity at 10 µM came out at 8.92%.

On to `COCCN(Cc1ccc(F)cc1Cl)C(=O)c1cc(C)n[nH]1`, for which the cytotoxicity at 10 µM amounted to 0.886%.

Take `CCc1nccn1C1CCCN(C(=O)c2cncn2-c2ccccc2)C1` (stereo unspecified): the cytotoxicity at 10 µM worked out at 5.62%.

For the compound `CNS(=O)(=O)CC1CCCN1C(=O)c1cccc(Cl)c1` (stereo unspecified), the cytotoxicity at 10 µM was -1.5%.

Turning to `CCN1CCC(CNC(=O)Nc2cnn(CC(N)=O)c2)C1` (stereo unspecified), the cytotoxicity at 10 µM stood at 1.1%.

As for `COCCCNC(=O)C1CCN(CC2(O)CCC(C)CC2)CC1` (stereo unspecified), the cytotoxicity at 10 µM came out at 21.6%.

Consider `Cc1noc(C)c1CNC(=O)C1(NS(C)(=O)=O)CCCCC1`, for which the cytotoxicity at 10 µM stood at 6.55%.

As to `Cc1nc(NC(=O)C(C)S(C)(=O)=O)sc1Cc1ccccc1F` (stereo unspecified), the cytotoxicity at 10 µM is 9.8%.

For `Cc1ccc(C(=O)NS(C)(=O)=O)cc1I`, the cytotoxicity at 10 µM worked out at 6.22%.

In the case of `CCOC(=O)CN1CCC(NC(=O)OC(C)(C)C)CC1`, the cytotoxicity at 10 µM is 0.449%.

As to `Cc1cc(C(=O)N2CCCS2(=O)=O)c(C)o1`, the cytotoxicity at 10 µM is -11.1%.

Consider `COc1ccc(C(=O)N2Cc3c(Cn4ccnc4)nn(C)c3C2)cc1`, for which the cytotoxicity at 10 µM amounted to 4.89%.

In the case of `CCc1ocnc1C(=O)N1CCC(n2cc(-c3ccsc3)nn2)CC1`, the cytotoxicity at 10 µM turned out to be 1.47%.

Take `CN(CCc1cnn(C)c1)C(=O)C1COc2ccccc2C1` (stereo unspecified): the cytotoxicity at 10 µM came to 1.33%.

Take `COc1ncc(-c2nccn2-c2ccccc2CN2CCOCC2)cn1`: the cytotoxicity at 10 µM worked out at 3.31%.

As to `O=C1CC[C@H]2CN(c3ncccc3F)CC[C@H]2N1CCc1ccccc1`, the cytotoxicity at 10 µM came out at 4.52%.

Turning to `COCc1nc(N(C)C/C=C/c2ccccc2)c2cnn(C)c2n1`, the cytotoxicity at 10 µM was -2.21%.

Take `COCCn1c(=O)n(Cc2ccc(Cl)s2)c2cc(C(=O)O)ccc21`: the cytotoxicity at 10 µM was -5.54%.

Take `COCCC(=O)N1CCC2(CCCN(Cc3cc(OC)ccc3F)C2)C1` (stereo unspecified): the cytotoxicity at 10 µM was 3.55%.

On to `O=C(N[C@@H]1CCNC[C@H]1O)c1ccc(-c2ccc(F)cc2)cc1`, for which the cytotoxicity at 10 µM was -6.29%.

Regarding `Cc1ccc(CN2CCC3(C2)C(=O)N(CC(N)=O)c2ccccc23)s1` (stereo unspecified), the cytotoxicity at 10 µM amounted to 5.37%.

In the case of `CCCc1nc(CN(CC)Cc2ccoc2)no1`, the cytotoxicity at 10 µM is -2.52%.

Regarding `COC[C@]1(O)CCN(Cc2cnc(N3CCOCC3)nc2)CC1(C)C`, the cytotoxicity at 10 µM was 1.4%.

`Cc1nccn1-c1ccccc1CNC(=O)c1cn(CCN)nn1`: the cytotoxicity at 10 µM worked out at 1.58%.

`Cc1cccc(N2CCC(N3CCC4(CCCNC4=O)C3)CC2)c1C` (stereo unspecified): the cytotoxicity at 10 µM was -5.66%.

For the compound `CC(NCc1cn(CCC(N)=O)c2ccccc12)c1nncn1C` (stereo unspecified), the cytotoxicity at 10 µM turned out to be 0.78%.

`O=C1NCCCC[C@@H]1NC(=O)C1(N2CCCCC2)Cc2ccccc2C1`: the cytotoxicity at 10 µM is -4.3%.

On to `CC1=CCN(C(=O)Nc2ccccc2N2CCOC2=O)CC1`, for which the cytotoxicity at 10 µM is -0.724%.

`CN1CC2(CCN(C(=O)c3ccc(-n4cccn4)cc3Cl)C2)OC1=O` (stereo unspecified): the cytotoxicity at 10 µM is 4.36%.

`CCOc1ccc(CC(=O)N2C[C@H](C3CC3)[C@@H](N)C2)cc1`: the cytotoxicity at 10 µM was -7.76%.

As for `O=C(O)c1ccc(CC2CCN(S(=O)(=O)N3CCOCC3)C2)cc1` (stereo unspecified), the cytotoxicity at 10 µM is 1.62%.

Take `COCCCn1cnnc1C(C)NC(=O)c1[nH]c2ccc(C)cc2c1C` (stereo unspecified): the cytotoxicity at 10 µM was found to be 2.52%.

`COC[C@]1(O)CCN(c2cc(N3CCOCC3)ncn2)CC1(C)C`: the cytotoxicity at 10 µM was -3.81%.

For `CCc1noc(-c2cccc(NC(=O)C(C)(C)C)c2)n1`, the cytotoxicity at 10 µM was -4.15%.

`CN1CCC(C)(CN(C)Cc2ccc(CCC(C)(C)O)cc2)C1` (stereo unspecified): the cytotoxicity at 10 µM is -6.44%.

In the case of `O=C(NCc1nncn1C1CCCCC1)C1COc2ccccc2C1` (stereo unspecified), the cytotoxicity at 10 µM was determined as 3.16%.

Turning to `N#Cc1cc2c(nc1SCc1cc(O)nc(O)n1)CCCC2`, the cytotoxicity at 10 µM was -3.94%.

Turning to `NCc1cn(-c2ccccc2C(=O)NCc2cccc(Cl)c2)cn1`, the cytotoxicity at 10 µM was determined as 4.14%.

Consider `CC(=O)N(Cc1ncc(C(C)C)o1)C1CCN(CC2CCC2)C1` (stereo unspecified), for which the cytotoxicity at 10 µM was -11.8%.

As to `Cc1noc2ncc(C(=O)N3CCCC(n4ccnc4C)C3)cc12` (stereo unspecified), the cytotoxicity at 10 µM was -13.4%.

For `Cc1noc(Cl)c1CCC(=O)N1CCC(CC(N)=O)CC1`, the cytotoxicity at 10 µM is -0.0707%.

In the case of `CCOc1ccc(NC(=O)NCc2csc(NC)n2)cc1C`, the cytotoxicity at 10 µM is -3.91%.

Take `CS(=O)(=O)NCC1CCCN(C(=O)COCc2ccccc2)C1` (stereo unspecified): the cytotoxicity at 10 µM was -7.59%.

Turning to `CC(O)CN1CCC(CNCc2ccccc2OC(F)(F)F)CC1` (stereo unspecified), the cytotoxicity at 10 µM is -11.6%.

In the case of `Cn1cc(CN2CCCN(C(=O)c3cc(Cl)cn3C)CC2)cn1`, the cytotoxicity at 10 µM was -1.63%.

Turning to `Cc1c(C(=O)NC(CN2CCCC2=O)c2ccccc2)cnn1C` (stereo unspecified), the cytotoxicity at 10 µM was -8.7%.

Consider `O=C(NCCNc1ncccn1)N(Cc1ccc(F)cc1F)C1CC1`, for which the cytotoxicity at 10 µM was -2.84%.

Regarding `CN(CC(=O)Nc1ccc(Br)cn1)C(=O)Cc1ccc(O)cc1`, the cytotoxicity at 10 µM was -0.0241%.

For `OC(CNCCn1cccn1)c1ccc2c(c1)OCCO2` (stereo unspecified), the cytotoxicity at 10 µM is -0.361%.

Regarding `Cc1csc(N2CCN(C(=O)CCc3nccs3)CC2)n1`, the cytotoxicity at 10 µM is -3.68%.

Take `Cc1nc(COc2ccc(CNCC3CN(C)CCO3)cc2)cs1` (stereo unspecified): the cytotoxicity at 10 µM was -13.1%.

Consider `Cc1ccc(OCCSC2=NCCN2)cc1`, for which the cytotoxicity at 10 µM was -2.01%.

On to `O=C(NC1CCC1)[C@@H]1C[C@@H]2CCN(Cc3ccncc3)C[C@H]2O1`, for which the cytotoxicity at 10 µM was -22.5%.

Take `COCC(=O)NC1CC2(CCN(Cc3ccco3)CC2)c2ccccc21` (stereo unspecified): the cytotoxicity at 10 µM was determined as 5.61%.

On to `O=C(C1CCC1)N1C[C@@H](c2ccsc2)[C@@H]2CN(C3CCCCC3)CC[C@@H]21`, for which the cytotoxicity at 10 µM turned out to be 1.32%.

On to `c1ccc(NC[C@@H]2CCC[C@@H]3CN(Cc4cccnc4)C[C@@H]32)nc1`, for which the cytotoxicity at 10 µM was 2.78%.

As for `COCCO[C@H]1CCN(Cc2cccs2)[C@H]1Cc1cccnc1`, the cytotoxicity at 10 µM was -2.23%.

As to `Cc1nn(C)c(C)c1CNCc1ccc(N2CCOCC2)nc1`, the cytotoxicity at 10 µM amounted to 3.68%.

For the compound `CCOCC1CC2(CCN(C(=O)c3ccccn3)CC2)CO1` (stereo unspecified), the cytotoxicity at 10 µM is -3.76%.

As for `c1cnn(Cc2nnc3n2CCCN(Cc2ccsc2)C3)c1`, the cytotoxicity at 10 µM is -0.714%.

Take `Cc1ccc(CN2CC[C@H]3[C@@H]2CCC(=O)N3CCN2CCCC2)s1`: the cytotoxicity at 10 µM amounted to 3.01%.

In the case of `CC(CCc1ccccc1)NC(=O)CNCCCN1CCOCC1` (stereo unspecified), the cytotoxicity at 10 µM is -11.1%.

Consider `COCCN1CCCC12CCN(C(=O)CC1CCCC1)CC2`, for which the cytotoxicity at 10 µM was determined as 5.47%.

In the case of `Fc1cnc(N2CCCC3(CN(Cc4cccs4)CCO3)C2)nc1` (stereo unspecified), the cytotoxicity at 10 µM stood at 7.37%.

On to `COc1ccc(C(=O)N2C[C@@H]3CC[C@H]2CN(C)C3)cc1Cl`, for which the cytotoxicity at 10 µM stood at 5.79%.

Source of the values: ChEMBL document CHEMBL4513216, “Probing the Open Global Health Chemical Diversity Library for Multistage-Active Starting Points for Next-Generation Antimalarials” (ACS Infect Dis, 2020).
